This is an account of results in ChEMBL document CHEMBL4359823, “Switching on the activity of 1,5-diaryl-pyrrole derivatives against drug-resistant ESKAPE bacteria: Structure-activity relationships and mode of action studies” (Eur J Med Chem, 2019).

What all share (format): functional
Assay [1] has as its system Pseudomonas aeruginosa. The assay is described as follows: Antibacterial activity against Pseudomonas aeruginosa NCTC13437 measured after overnight incubation by microbroth dilution method. The method, boiled down: (§1)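 Microbroth dilution MIC. Compound DMSO stocks were diluted in water as a 2-fold series. Overnight TSB cultures were back-diluted to OD 0.01 and mixed 1:1 with compound. Plates were incubated overnight at 37 °C. MIC was the lowest concentration without visible growth (<0.1 OD600), run in duplicate.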

Assay [2] concerns Staphylococcus aureus. The assay is described as follows: Antibacterial activity against methicillin resistant Staphylococcus aureus NCTC13616 measured after overnight incubation by microbroth dilution method. In a few lines: (§2)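 Microbroth dilution: DMSO stocks diluted in water, 2-fold series. Overnight TSB cultures back-diluted to OD 0.01 and mixed 1:1 with compound. Incubated overnight at 37 °C; MIC taken as lowest concentration without visible growth (<0.1 OD600). Run in duplicate; matching DMSO levels checked for effect on growth.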
(Broth dilution looks for growth in wells or tubes with falling amounts of substance.)

The subject of assay [3] is Acinetobacter baumannii. The assay can be described thus: Antibacterial activity against Acinetobacter baumannii AYE measured after overnight incubation by microbroth dilution method. In a few lines:
as §1

In assay [4] the test system is Pseudomonas aeruginosa. The assay can be described thus: Antibacterial activity against Pseudomonas aeruginosa PAO1 measured after overnight incubation by microbroth dilution method. The method, boiled down: as §1
Assay [5] has as its system Klebsiella pneumoniae. The assay can be described thus: Antibacterial activity against Klebsiella pneumoniae M6 measured after overnight incubation by microbroth dilution method. The method, boiled down: as §1
Assay [6] concerns Staphylococcus aureus. The assay can be described thus: Antibacterial activity against methicillin sensitive Staphylococcus aureus NCTC 6571 measured after overnight incubation by microbroth dilution method. The method, boiled down:
as §2

Assay [7] concerns Acinetobacter baumannii. The assay is described as follows: Antibacterial activity against Acinetobacter baumannii ATCC 17978 measured after overnight incubation by microbroth dilution method. In a few lines: as §1
Assay [8] has as its system Staphylococcus aureus. The assay is described as follows: Antibacterial activity against methicillin resistant Staphylococcus aureus NCTC13277 measured after overnight incubation by microbroth dilution method. In a few lines: as §2
In assay [9] the test system is Enterococcus faecalis. The assay can be described thus: Antibacterial activity against vancomycin sensitive Enterococcus faecalis NCTC775 measured after overnight incubation by microbroth dilution method. In a few lines: as §2
The subject of assay [10] is Enterococcus faecalis. The assay can be described thus: Antibacterial activity against vancomycin resistant Enterococcus faecalis NCTC12201 measured after overnight incubation by microbroth dilution method. The method, boiled down: as §2
Assay [11] relates to Klebsiella pneumoniae. The assay can be described thus: Antibacterial activity against Klebsiella pneumoniae NCTC13368 measured after overnight incubation by microbroth dilution method. The method, boiled down: as §1
Assay [12] has as its system Enterococcus faecalis. The assay can be described thus: Antibacterial activity against vancomycin resistant Enterococcus faecalis NCTC12204 measured after overnight incubation by microbroth dilution method. The method, boiled down: as §2
The next assay has as its system Escherichia coli. The assay can be described thus: Antibacterial activity against Escherichia coli NCTC12923 measured after overnight incubation by microbroth dilution method. The method, boiled down: as §1

The structures appear in SMILES notation. Values after ≈ are worked out from the molar mass of the structure shown. Where only a bound is given, the exact number is not on record here.

For `Cc1c(CNC2CCCCC2)cc(-c2ccc(Cl)cc2)n1-c1cccc(F)c1`, the MIC (in general, the least concentration at which growth counts as inhibited) against Pseudomonas aeruginosa [1] was > 128 µg/mL; with Staphylococcus aureus [2] it was 8 µg/mL (≈ 20.2 µM); against Acinetobacter baumannii [3], 128 µg/mL (≈ 322 µM); with Pseudomonas aeruginosa [4], > 128 µg/mL; with Klebsiella pneumoniae [5] it was > 128 µg/mL; in the assay with Staphylococcus aureus [6], 8 µg/mL (≈ 20.2 µM). Also, the MIC against Acinetobacter baumannii [7] was 128 µg/mL (≈ 322 µM); against Staphylococcus aureus [8], 8 µg/mL (≈ 20.2 µM); with Enterococcus faecalis [9] it was 8 µg/mL (≈ 20.2 µM); in the assay with Enterococcus faecalis [10], 4 µg/mL (≈ 10.1 µM); against Klebsiella pneumoniae [11], > 128 µg/mL; against Enterococcus faecalis [12], 4 µg/mL (≈ 10.1 µM). In addition, in the assay with Escherichia coli, the MIC is > 128 µg/mL.
As for `Cc1c(CNC2CCC(O)CC2)cc(-c2ccc(Cl)cc2)n1-c1ccc(Cl)cc1` (stereo not drawn), the MIC in the assay on Pseudomonas aeruginosa [1] is > 128 µg/mL; against Staphylococcus aureus [2], 16 µg/mL (≈ 37.3 µM); against Acinetobacter baumannii [3], 128 µg/mL (≈ 298 µM); in the assay on Pseudomonas aeruginosa [4], > 128 µg/mL; against Klebsiella pneumoniae [5], > 128 µg/mL; against Staphylococcus aureus [6] it was 16 µg/mL (≈ 37.3 µM). Also, the MIC in the assay with Acinetobacter baumannii [7] was 64 µg/mL (≈ 149 µM); against Staphylococcus aureus [8] it was 16 µg/mL (≈ 37.3 µM); against Enterococcus faecalis [9] it was 16 µg/mL (≈ 37.3 µM); in the assay on Enterococcus faecalis [10] it was 16 µg/mL (≈ 37.3 µM); against Klebsiella pneumoniae [11] it was > 128 µg/mL; against Enterococcus faecalis [12] it was 8 µg/mL (≈ 18.6 µM). The minimum inhibitory concentration (MIC) against Escherichia coli was > 128 µg/mL.
As to `Cc1cc(CNCCCCCCCCNC(=N)N)c(C)n1-c1ccc(Cl)cc1`, the MIC was 64 µg/mL (≈ 158 µM) in the assay on Pseudomonas aeruginosa [1]; 8 µg/mL (≈ 19.8 µM) in the assay with Staphylococcus aureus [2]; 64 µg/mL (≈ 158 µM) with Acinetobacter baumannii [3]; > 128 µg/mL against Pseudomonas aeruginosa [4]; 128 µg/mL (≈ 317 µM) against Klebsiella pneumoniae [5]; 4 µg/mL (≈ 9.9 µM) with Staphylococcus aureus [6]. Besides, the MIC is 16 µg/mL (≈ 39.6 µM) against Acinetobacter baumannii [7]; 8 µg/mL (≈ 19.8 µM) against Staphylococcus aureus [8]; 8 to 16 µg/mL (≈ 19.8 to 39.6 µM) against Enterococcus faecalis [9]; 16 µg/mL (≈ 39.6 µM) in the assay with Enterococcus faecalis [10]; > 128 µg/mL against Klebsiella pneumoniae [11]; 4 to 8 µg/mL (≈ 9.9 to 19.8 µM) against Enterococcus faecalis [12]. The same compound gave an MIC with Escherichia coli of 16 µg/mL (≈ 39.6 µM).
In the case of `Cc1cc(CNC2CCCCC2)c(C)n1-c1ccc(Cl)cc1`, the minimum inhibitory concentration (MIC) against Pseudomonas aeruginosa [1] was > 64 µg/mL; against Staphylococcus aureus [2], 64 µg/mL (≈ 202 µM); in the assay with Acinetobacter baumannii [3] it was > 64 µg/mL; against Pseudomonas aeruginosa [4], > 64 µg/mL; against Klebsiella pneumoniae [5] it was > 64 µg/mL; with Staphylococcus aureus [6], 64 µg/mL (≈ 202 µM). In addition, the MIC is > 64 µg/mL against Acinetobacter baumannii [7]; 64 µg/mL (≈ 202 µM) in the assay on Staphylococcus aureus [8]; 32 µg/mL (≈ 101 µM) against Enterococcus faecalis [9]; 32 µg/mL (≈ 101 µM) against Enterococcus faecalis [10]; > 64 µg/mL against Klebsiella pneumoniae [11]; 16 µg/mL (≈ 50.5 µM) against Enterococcus faecalis [12].
Regarding `Cc1c(CNCCNc2ccccc2)cc(-c2ccc(Cl)cc2)n1-c1ccc(Cl)cc1`, the MIC in the assay with Pseudomonas aeruginosa [1] is > 128 µg/mL; in the assay with Staphylococcus aureus [2] it was 4 to 8 µg/mL (≈ 8.88 to 17.8 µM); in the assay on Acinetobacter baumannii [3], > 128 µg/mL; against Pseudomonas aeruginosa [4] it was > 128 µg/mL; in the assay with Klebsiella pneumoniae [5], > 128 µg/mL; against Staphylococcus aureus [6], 4 to 8 µg/mL (≈ 8.88 to 17.8 µM). The MIC with Acinetobacter baumannii [7] was > 128 µg/mL; against Staphylococcus aureus [8], 4 to 8 µg/mL (≈ 8.88 to 17.8 µM); against Enterococcus faecalis [9] it was 4 µg/mL (≈ 8.88 µM); against Enterococcus faecalis [10], 4 µg/mL (≈ 8.88 µM); against Klebsiella pneumoniae [11], > 128 µg/mL; against Enterococcus faecalis [12], 4 to 8 µg/mL (≈ 8.88 to 17.8 µM). Further, in the assay with Escherichia coli, the MIC is > 128 µg/mL.
On to `Cc1c(CNC2CCC(N)CC2)cc(-c2ccc(Cl)cc2)n1-c1ccc(Cl)cc1` (stereo not drawn), for which the minimal inhibitory concentration (MIC) in the assay with Pseudomonas aeruginosa [1] was determined as 32 µg/mL (≈ 74.7 µM); in the assay on Staphylococcus aureus [2], 8 µg/mL (≈ 18.7 µM); in the assay with Acinetobacter baumannii [3] it was 32 µg/mL (≈ 74.7 µM); against Pseudomonas aeruginosa [4] it was 32 µg/mL (≈ 74.7 µM); with Klebsiella pneumoniae [5], 16 µg/mL (≈ 37.3 µM); in the assay on Staphylococcus aureus [6], 8 µg/mL (≈ 18.7 µM). The MIC against Acinetobacter baumannii [7] amounted to 16 µg/mL (≈ 37.3 µM); with Staphylococcus aureus [8], 8 µg/mL (≈ 18.7 µM); with Enterococcus faecalis [9] it was 8 µg/mL (≈ 18.7 µM); against Enterococcus faecalis [10], 8 µg/mL (≈ 18.7 µM); against Klebsiella pneumoniae [11] it was 32 µg/mL (≈ 74.7 µM); against Enterococcus faecalis [12], 4 µg/mL (≈ 9.34 µM). This compound had an MIC in the assay on Escherichia coli of 8 µg/mL (≈ 18.7 µM).
Consider `Cc1c(CNC2CCCCC2)cc(-c2ccc(Cl)cc2)n1-c1ccc(O)cc1`, for which the MIC against Pseudomonas aeruginosa [1] was > 128 µg/mL; against Staphylococcus aureus [2], 8 to 64 µg/mL (≈ 20.3 to 162 µM); in the assay on Acinetobacter baumannii [3] it was > 128 µg/mL; with Pseudomonas aeruginosa [4], > 128 µg/mL; against Klebsiella pneumoniae [5] it was > 128 µg/mL; against Staphylococcus aureus [6], 32 µg/mL (≈ 81 µM). The MIC with Acinetobacter baumannii [7] was 128 µg/mL (≈ 324 µM); against Staphylococcus aureus [8] it was 32 µg/mL (≈ 81 µM); with Enterococcus faecalis [9], 64 µg/mL (≈ 162 µM); against Enterococcus faecalis [10], 32 µg/mL (≈ 81 µM); against Klebsiella pneumoniae [11] it was > 128 µg/mL; in the assay on Enterococcus faecalis [12] it was 32 µg/mL (≈ 81 µM). Further, the MIC against Escherichia coli was > 128 µg/mL.
Take `Cc1c(CNC2CCCCC2)cc(-c2ccc(Cl)cc2)n1-c1ccc([N+](=O)[O-])cc1`: the minimum inhibitory concentration (MIC) in the assay with Pseudomonas aeruginosa [1] was > 128 µg/mL; in the assay on Staphylococcus aureus [2] it was 16 µg/mL (≈ 37.7 µM); in the assay on Acinetobacter baumannii [3] it was 128 µg/mL (≈ 302 µM); in the assay with Pseudomonas aeruginosa [4] it was > 128 µg/mL; against Klebsiella pneumoniae [5] it was > 128 µg/mL; in the assay on Staphylococcus aureus [6] it was 8 µg/mL (≈ 18.9 µM). Also, the MIC with Acinetobacter baumannii [7] is 128 µg/mL (≈ 302 µM); against Staphylococcus aureus [8], 16 µg/mL (≈ 37.7 µM); in the assay on Enterococcus faecalis [9] it was 8 µg/mL (≈ 18.9 µM); in the assay with Enterococcus faecalis [10], 8 µg/mL (≈ 18.9 µM); in the assay on Klebsiella pneumoniae [11], > 128 µg/mL; in the assay with Enterococcus faecalis [12], 4 µg/mL (≈ 9.44 µM). The MIC in the assay on Escherichia coli was > 128 µg/mL.
